Measured values from ChEMBL document CHEMBL4406880, “Design, synthesis, and bioactivity of dihydropyrimidine derivatives as kinesin spindle protein inhibitors” (Bioorg Med Chem, 2019).

Experiments:
Assay type in all cases: functional
786-0 = assay: Growth inhibition of human 786-0 cells assessed as cell viability at 0.1 uM incubated for 48 hrs by sulforhodamine B assay; settings: 786-0, 48 h, read-out: Activity
How it was run: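 NCI-60 five-dose mode: five tenfold dilutions (0.01, 0.1, 1, 10, 100 µM) are applied for 48 h to cells in RPMI 1640 with 5% FBS at 37 °C. Endpoint is TCA fixation with sulforhodamine B read at 515 nm. % growth comes from the 0 h and control absorbances. GI50 is the concentration giving a 50% reduction in net cell growth.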

SK-OV-3 = assay: Growth inhibition of human SKOV3 cells assessed as cell viability at 1 uM incubated for 48 hrs by sulforhodamine B assay; settings: SK-OV-3, 48 h, read-out: Activity
SNB-75 = assay: Cell cycle arrest in human SNB75 cells assessed as accumulation in S phase at 2 uM incubated for 24 hrs by propidium iodide based flow cytometry (reference value: 33.92 %)
How it was run: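 SNB-75 cells were exposed to 2 µM for 24 h at 37 °C, 5% CO2, then washed with PBS and fixed in 70% ethanol on ice for 15 min. They were stained 1 h at room temperature with 50 µg/mL propidium iodide, 0.1 mg/mL RNase A and 0.05% Triton X-100. DNA content was read by flow cytometry to give the % of cells in pre-G1, G0/G1, S and G2/M.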

Compound: CC1=C(C(=O)OCc2ccccc2)C(c2ccc3c(c2)OCO3)n2c(nc3ccccc32)N1 (racemic)
- viability at 0.1 µM (786-0): 97%
- viability at 1 µM (SK-OV-3): 27%
- Activity (SNB-75): 27.89%
